Experimental findings from ChEMBL document CHEMBL5550188, “Detection of a Mitochondrial Fragmentation and Integrated Stress Response Using the Cell Painting Assay” (2024) are described below.

In assay [1] the test system is U2OS. Put plainly: Effect on mitochondrial respiration in human U2OS cells assessed as suppression of OCR level measured after 24 hrs by Seahorse analysis. In kind it is functional, cell-based. The method, boiled down: (§1)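 Seahorse XFp Mito Stress Test on U-2OS, 2 × 10⁵ cells per well, seeded overnight. Assay medium was pH 7.4 DMEM with 2 mM GlutaMAX, 1 mM pyruvate and 25 mM glucose. For acute runs, compound was injected after 5 baseline reads, then 10 reads. Otherwise cells were pretreated 24 h. Then oligomycin A, FCCP and rotenone/antimycin A were added. OCR/ECAR were background-subtracted and normalized to the last baseline (100%). Mean ± SD, n = 3.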

Assay [2] deals with U2OS. The assay can be described thus: Induction of integrated stress response in human U2OS cells assessed as increase ATF4 mRNA level at 2 uM incubated for 24 hrs by RT-qPCR analysis. It is filed as functional, cell-based. In a few lines: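 U-2OS at 1 × 10⁵/well in 6-well plates were grown 24 h to ~80% confluence, then treated 24 h versus DMSO. Total RNA (DNase-treated) was reverse-transcribed and ATF4 measured by SYBR Green qPCR. Expression was calculated by ΔΔCt against GAPDH, with DMSO set to 100%. Mean ± SD, n = 3.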

For assay [3], the system named is U2OS. Put plainly: Inhibition of cell confluence in human U2OS cells at 10 uM measured after 48 hrs by PI/caspase-3/7 Green dye based analysis. In kind it is functional. In a few lines:
(§2)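 U-2OS at 5000/well were incubated overnight, then given medium with compound or DMSO plus propidium iodide and CellEvent Caspase-3/7 Green. Cells were imaged hourly for 48 h by live-cell imaging. Phase confluence gave growth; red and green object confluence gave PI-positive cells and caspase-3/7 activity.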

The test system of assay [4] is U2OS. The assay can be described thus: Induction of mitochondrial network fragmentation in human U2OS cells at 2 uM incubated for 24 hrs by CellLight Mitochondria-GFP assay. It is filed as functional, cell-based. In a few lines:
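U-2OS were transduced with CellLight Mitochondria-GFP BacMam 2.0 one day before treatment. 3000 cells/well were seeded in chamber slides. After compound addition, live cells were imaged by confocal microscopy (488/555 nm) continuously over 24 h at 37 °C, 5% CO₂.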

For assay [5], the system named is U2OS. Put plainly: Effect on HIF1 signaling in human U2OS cells at 2 uM incubated for 24 hrs by pathway over-representation analysis. It is filed as functional, cell-based. The method, boiled down: (§3)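 U-2OS seeded at 1 × 10⁶ cells in T75 flasks, treated next day for 24 h at 37 °C versus DMSO. Cells were lysed by freeze–thaw, reduced with TCEP at 55 °C, alkylated with iodoacetamide, acetone-precipitated and trypsin-digested. Peptides were TMT-labelled, split into 10 fractions by high-pH C18, then run on nanoHPLC-MS/MS (orbitrap). Biological triplicates, with pathway over-representation analysis.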

The subject of assay [6] is HEK-293T. Put plainly: Upregulation of HIF1 level in HEK293T cells transfected with HIF1/luc at 2 uM incubated for 24 hrs by Renilla luciferase base assay. In kind it is functional, cell-based. Particulars: Homo sapiens. In a few lines: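 HEK293T were co-transfected (Lipofectamine 2000) with a PGK1-HRE-driven destabilized firefly luciferase reporter and constitutive TK-Renilla. Cells were seeded at 2.5 × 10⁴/well, then treated 24 h the next day, with 100 μM CoCl₂ and 10 μM ML228 as controls. Dual-Glo readout: firefly was normalized to Renilla and expressed as fold induction over DMSO.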

For assay [7], the system named is U2OS. The assay can be described thus: Induction of mitochondrial fragmentation in human U2OS cells assessed as puncta-like staining at 2 uM incubated for 20 hrs by Mito Tracker Deep Red dye based CPA assay. In kind it is functional, cell-based. The method, boiled down: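 Cell Painting: U-2OS were seeded at 1600 cells/well, then dosed 4 h later for 20 h at 37 °C against a matched-% DMSO control. Live cells were stained 30 min with 100 nM MitoTracker Deep Red, then fixed in 3.7% formaldehyde and permeabilized with 0.1% Triton X-100. They were co-stained with phalloidin, concanavalin A, Hoechst, WGA and SYTO 14. Imaging was high-content, run as triplicate plates; features are Z-scores versus DMSO median/MAD.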

For assay [8], the system named is U2OS. The assay can be described thus: Induction of integrated stress response in human U2OS cells assessed as increase ATF4 level at 2 uM incubated for 24 hrs by Western blot analysis. In kind it is functional, cell-based. The method, boiled down: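 U-2OS grown to 80% confluence in 6-well plates were treated 24 h at 37 °C versus DMSO. ATF4 was detected by immunoblotting, with vinculin as reference protein.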
For orientation: A western blot detects proteins with antibodies after separation by electrophoresis.

Assay [9] deals with U2OS. The assay can be described thus: Effect on glycolysis in human U2OS cells assessed as increase in ECAR level at 2 to 10 uM of acute treatment by Seahorse analysis. In kind it is functional, cell-based. The note with it: dose 2-10 µM. The method, boiled down:
as §1

Assay [10] relates to U2OS. The assay can be described thus: Effect on mitochondrial membrane potential in human U2OS cells at 2 uM incubated for 24 hrs by TRME staining based analysis. In kind it is functional, cell-based. The method, boiled down:
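U-2OS (5 × 10³/well) were treated 24 h, then given 20 μM FCCP or 0.5% DMSO controls for 10 min. Cells were stained 30 min at 37 °C with 1 μM TMRE plus Hoechst-33342 in complete DMEM, washed, and imaged live in 0.2% BSA/PBS at 10× (TMRE ex/em 549/575 nm).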

Assay [11] concerns U2OS. The assay can be described thus: Inhibition of cell confluence in human U2OS cells at 2 uM measured after 48 hrs by PI/caspase-3/7 Green dye based analysis. It is filed as functional. In a few lines:
as §2

The test system of assay [12] is U2OS. The assay can be described thus: Effect on mitochondrial respiration in human U2OS cells assessed as suppression of OCR level at 10 uM measured after 24 hrs by Seahorse analysis relative to control. It is filed as functional. In a few lines: as §1
Assay [13] deals with U2OS. The assay can be described thus: Effect on oxidative phosphorylation in human U2OS cells at 2 uM incubated for 24 hrs by pathway over-representation analysis. It is filed as functional, cell-based. The method, boiled down: as §3
Assay [14] concerns U2OS. The assay can be described thus: Effect on glycolysis in human U2OS cells assessed as increase in ECAR level at highest concentration measured after 24 hrs by Seahorse analysis. In kind it is functional, cell-based. The method, boiled down: as §1
For assay [15], the system named is U2OS. Put plainly: Effect on mitochondrial dysfunction in human U2OS cells at 2 uM incubated for 24 hrs by pathway over-representation analysis. In kind it is functional, cell-based. The method, boiled down:
as §3

The subject of assay [16] is U2OS. The assay can be described thus: Effect on mitochondrial respiration in human U2OS cells assessed as suppression of OCR level at 2 to 10 uM of acute treatment by Seahorse analysis. In kind it is functional, cell-based. The note with it: dose 2-10 µM. In a few lines: as §1
The subject of assay [17] is U2OS. Put plainly: Induction of oxidative stress in human U2OS cells assessed as increase in mitochondrial superoxide level at 2 uM incubated for 1 hr by MitoSox Red staining based analysis. In kind it is functional, cell-based. The method, boiled down: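 U-2OS at 15,000/well were preloaded 30 min with 5 μM MitoSOX Red plus Hoechst in plain DMEM. They were then treated 60 min in complete DMEM, fixed in 0.5% paraformaldehyde, and imaged at 10×. Integrated MitoSOX intensity per cell was normalized to DMSO (0%) and 10 μM CDNB (100%). Mean ± SD, n = 3.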

Activity calls are given as the source filed them. No cut-off for these calls is given here.

Take `CCOC(=O)CCNc1cc(N2CCc3ccccc3CC2)nc(-c2ccccn2)n1`: the results for the Activity result in [1] and in assay [12] were “Dose-Dependent Effect” and approximately 100%, respectively. Further, the outcome in assay [2], in assay [4], in assay [6], in assay [7], in assay [8] and in assay [13] was Active. The result in assay [14], in assay [15] and in assay [17] was Active. Moreover, the inhibition entry in assay [3] is “Active”. In addition, the result in assay [5], in [9], in assay [10] and in [16] was inactive. In addition, the inhibition result in assay [11] was “inactive”.
